Experimental data as given in ChEMBL document CHEMBL3808280, “GroEL/ES inhibitors as potential antibiotics” (Bioorg Med Chem Lett, 2016).
≈ marks a conversion by molar mass, not a printed value. Calls of active or inactive are those of the source. The rule behind the calls is not given here.

Key:
[1] = system: Acinetobacter baumannii; experiment: Antibacterial activity against multidrug resistant Acinetobacter baumannii 2208 (ATCC 19606) assessed as reduction in bacterial growth incubated for 6 to 8 hrs; type: functional
Outline: (§1)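 Broth proliferation assay. S. aureus and MRSA grown in ATCC Medium 18, other pathogens in Brain Heart Infusion. Stagnant incubation at 37°C under breathable seal. OD600 read at mid-log (6-8 h) and corrected with bacteria-free baseline plates. EC50 by variable-slope nonlinear fit, at least triplicate.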

[2] = system: HEK293; experiment: Cytotoxicity against HEK293 cells assessed as reduction in cell viability after 48 hrs by alamar blue assay; type: cell-based; details: Homo sapiens, HEK293, 48 h
[3] = molecular target: T1, E. coli GroEL/ES (Escherichia coli, UniProt P0A6F5); experiment: Inhibition of Escherichia coli GroEL/GroES using Escherichia coli GroEL expressed in Escherichia coli DH5alpha cells and Escherichia coli GroES expressed in Escherichia coli BL21(DE3) cells assessed as reduction in denatured pig heart MDH ATPase activity by malachite green dye based assay
[4] = molecular target: T1, E. coli GroEL/ES; experiment: Inhibition of Escherichia coli GroEL/GroES using Escherichia coli GroEL expressed in Escherichia coli DH5alpha cells and Escherichia coli GroES expressed in Escherichia coli BL21(DE3) cells assessed as reduction in native refolded rhodanese-mediated thiocyanate production by micro plate reader analysis
[5] = Cytotoxicity against human THLE3 cells assessed as reduction in cell viability after 48 hrs by alamar blue assay; type: cell-based; details: THLE3, 48 h
[6] = molecular target: T2, HSP60/HSP10 (Homo sapiens, UniProt P10809); experiment: Inhibition of human HSP60/HSP10 expressed in Escherichia coli Rosetta2(DE3) cells assessed as reduction in denatured pig heart MDH ATPase activity by malachite green dye based assay
[7] = molecular target: T1, E. coli GroEL/ES; experiment: Inhibition of Escherichia coli GroEL/GroES using Escherichia coli GroEL expressed in Escherichia coli DH5alpha cells and Escherichia coli GroES expressed in Escherichia coli BL21(DE3) cells assessed as reduction in pig heart native refolded MDH-mediated NADH production by micro plate reader analysis
Outline: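 Native MDH counter-screen. GroEL/ES-dMDH refolding run 60 min at 37°C, then EDTA-quenched without compound. IC50 averaged from at least triplicate.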

[8] = system: Enterococcus faecium; experiment: Antibacterial activity against multidrug resistant Enterococcus faecium NCTC 7171 (ATCC 19434) assessed as reduction in bacterial growth incubated for 6 to 8 hrs; type: functional, organism-based; outline: as §1
[9] = system: Enterobacter cloacae; experiment: Antibacterial activity against multidrug resistant Enterobacter cloacae subsp. cloacae CDC 442-68 (ATCC 13047) assessed as reduction in bacterial growth incubated for 6 to 8 hrs; type: functional, organism-based; outline: as §1
[10] = system: Escherichia coli; experiment: Antibacterial activity against acrB-deficient Escherichia coli MC4100 assessed as reduction in bacterial growth incubated for 6 to 8 hrs; type: functional, organism-based
[11] = molecular target: T1, E. coli GroEL/ES; experiment: (§2) Inhibition of Escherichia coli GroEL/GroES using Escherichia coli GroEL expressed in Escherichia coli DH5alpha cells and Escherichia coli GroES expressed in Escherichia coli BL21(DE3) cells assessed as inhibition of denatured rhodanese refolding by measuring reduction in thiocyanate production incubated for 60 mins by micro plate reader analysis
Outline: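 Urea-denatured rhodanese bound to GroEL/GroES in folding buffer containing thiosulfate. After 60 min at 37°C, thiocyanate reaction (KCN, thiosulfate, phosphate) run, then formaldehyde quench and ferric nitrate added. Fe(SCN)3 read at 460 nm after 15 min RT, with protein-free baseline plates.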

[12] = system: Staphylococcus aureus; experiment: Antibacterial activity against Staphylococcus aureus subsp. aureus Seattle 1945 (ATCC 25923) assessed as inhibition of visual growth after 24 hrs; type: functional
Outline: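 MIC assay in Tryptic Soy broth (ATCC Medium 18). An overnight culture was diluted 5-fold, grown 1 h at 37°C, then diluted to OD600 0.01 (~10⁷ CFU/ml). Compounds were added in DMSO at fixed final concentrations (e.g. vancomycin 1.2-2.2 µM).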

[13] = system: Pseudomonas aeruginosa; experiment: Antibacterial activity against multidrug resistant Pseudomonas aeruginosa NCTC 10332 (ATCC 10145) assessed as reduction in bacterial growth incubated for 6 to 8 hrs; type: functional, organism-based; outline: as §1
[14] = Therapeutic index, ratio of EC50 for HEK293 cells to EC50 for Staphylococcus aureus subsp. aureus Seattle 1945 (ATCC 25923); type: cell-based; details: human, read-out: Ratio EC50
[15] = Therapeutic index, ratio of EC50 for human THLE3 cells to EC50 for Staphylococcus aureus subsp. aureus Seattle 1945 (ATCC 25923); type: cell-based; details: read-out: Ratio EC50
[16] = system: Klebsiella pneumoniae subsp. pneumoniae; experiment: Antibacterial activity against multidrug resistant Klebsiella pneumoniae subsp. pneumoniae NCTC 9633 (ATCC 13883) assessed as reduction in bacterial growth incubated for 6 to 8 hrs; type: functional, organism-based; outline: as §1
[17] = system: Staphylococcus aureus; experiment: Bactericidal activity against Staphylococcus aureus subsp. aureus Seattle 1945 (ATCC 25923) at 4 times MIC up to 24 hrs by agar dilution method; type: functional, organism-based
Outline: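 Time-kill in ATCC Medium 18. […] Viable counts were taken at 0, 1, 2, 4, 6 and 24 h by dilution and plating on Medium 18 agar. Values are averages of triplicates.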

[18] = system: Bacillus subtilis; experiment: Antibacterial activity against Bacillus subtilis 168 assessed as reduction in bacterial growth incubated for 6 to 8 hrs; type: functional, organism-based; details: subsp. subtilis str. 168
[19] = system: Escherichia coli; experiment: Antibacterial activity against Escherichia coli SM101 assessed as reduction in bacterial growth incubated for 12 hrs by UV-Vis spectrophotometric analysis; type: functional, organism-based; details: SM101, 12 h
[20] = molecular target: T1, E. coli GroEL/ES; experiment: as §2, with “pig heart MDH” for “rhodanese”, “NADH” for “thiocyanate”
Outline: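 Denatured MDH (guanidine-HCl/DTT, 30 min RT) bound to GroEL with GroES in Tris pH 7.4, KCl, MgCl2, DTT buffer. 60 min at 37°C, EDTA quench to 100 mM. Refolded MDH activity read with mesoxalate/NADH at 340 nm. Log-averaged IC50 from replicates.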

[21] = system: Escherichia coli; experiment: Antibacterial activity against Escherichia coli DH5alpha assessed as reduction in bacterial growth incubated for 6 to 8 hrs; type: functional, organism-based; details: DH5[alpha]
[22] = system: Staphylococcus aureus; experiment: Antibacterial activity against methicillin susceptible Staphylococcus aureus subsp. aureus Seattle 1945 (ATCC 25923) assessed as reduction in bacterial growth incubated for 6 to 8 hrs
[23] = molecular target: T2, HSP60/HSP10; experiment: Inhibition of human HSP60/HSP10 expressed in Escherichia coli Rosetta2(DE3) cells assessed as inhibition of denatured pig heart MDH refolding by measuring reduction in NADH production incubated for 60 mins by micro plate reader analysis
Outline: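 Pig heart MDH was denatured in guanidine-HCl (dMDH) and complexed with HSP60, then HSP10, in Tris pH 7.4/KCl/MgCl2/DTT buffer. EDTA quench (100 mM final); refolded MDH activity was followed with mesoxalate/NADH at 340 nm.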

[24] = system: Staphylococcus aureus; experiment: Antibacterial activity against methicillin resistant Staphylococcus aureus subsp. aureus HPV107 (ATCC BAA-44) assessed as reduction in bacterial growth incubated for 6 to 8 hrs; type: functional, organism-based; outline: as §1

T1 sequence (P0A6F5 whole entry, looked up): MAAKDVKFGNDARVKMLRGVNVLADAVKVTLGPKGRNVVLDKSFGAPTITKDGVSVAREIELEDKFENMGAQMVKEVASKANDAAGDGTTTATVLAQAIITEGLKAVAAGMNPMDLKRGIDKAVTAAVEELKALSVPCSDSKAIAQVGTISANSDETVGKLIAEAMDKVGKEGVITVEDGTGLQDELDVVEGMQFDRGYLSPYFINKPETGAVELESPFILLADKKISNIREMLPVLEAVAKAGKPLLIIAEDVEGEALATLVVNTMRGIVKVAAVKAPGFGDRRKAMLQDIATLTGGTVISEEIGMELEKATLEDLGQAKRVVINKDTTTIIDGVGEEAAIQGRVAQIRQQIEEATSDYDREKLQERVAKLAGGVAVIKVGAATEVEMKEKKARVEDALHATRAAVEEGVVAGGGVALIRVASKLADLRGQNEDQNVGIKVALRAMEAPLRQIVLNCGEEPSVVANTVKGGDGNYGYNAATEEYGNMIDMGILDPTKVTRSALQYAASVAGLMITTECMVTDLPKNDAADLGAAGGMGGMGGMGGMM
T2 sequence (P10809 whole entry): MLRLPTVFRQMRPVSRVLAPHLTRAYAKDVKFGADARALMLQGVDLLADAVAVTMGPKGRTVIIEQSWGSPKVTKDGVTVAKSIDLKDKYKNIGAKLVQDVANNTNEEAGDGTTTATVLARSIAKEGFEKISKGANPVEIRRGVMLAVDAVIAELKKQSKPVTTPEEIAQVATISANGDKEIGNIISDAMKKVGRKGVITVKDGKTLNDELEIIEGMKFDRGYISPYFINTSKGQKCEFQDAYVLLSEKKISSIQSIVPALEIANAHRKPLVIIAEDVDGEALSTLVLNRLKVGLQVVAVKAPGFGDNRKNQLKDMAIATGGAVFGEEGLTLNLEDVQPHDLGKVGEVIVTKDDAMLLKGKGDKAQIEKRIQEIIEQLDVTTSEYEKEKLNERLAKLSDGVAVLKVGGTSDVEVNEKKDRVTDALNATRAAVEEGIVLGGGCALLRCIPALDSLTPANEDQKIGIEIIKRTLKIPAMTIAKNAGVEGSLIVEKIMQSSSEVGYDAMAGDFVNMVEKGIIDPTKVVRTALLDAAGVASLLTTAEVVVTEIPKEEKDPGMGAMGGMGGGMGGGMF
T2 sequence (P61604 whole entry, further chain): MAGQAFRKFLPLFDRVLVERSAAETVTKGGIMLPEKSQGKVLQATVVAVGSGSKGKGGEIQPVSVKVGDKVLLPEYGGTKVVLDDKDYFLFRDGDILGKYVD

## O=C(Nc1ccc(Sc2nc3ccccc3s2)c(Cl)c1)c1cc(Br)cc(Br)c1O
[1]
  EC50: 30 µM
[2]
  EC50: 78 µM
[3]
  IC50: > 250 µM
[4]
  IC50: > 100 µM
[5]
  EC50: 12 µM
[6]
  IC50: 3.6 µM
[7]
  IC50: 7.1 µM
[8]
  EC50: 0.15 µM
[9]
  EC50: > 100 µM
[10]
  EC50: 2.3 µM
[11]
  IC50: 1.4 µM
[12]
  MIC: 0.6 µM (≈ 0.342 µg/mL)
[13]
  EC50: > 100 µM
[14]
  selectivity ratio: 390
[15]
  selectivity ratio: 60
[16]
  EC50: > 100 µM
[17]
  Activity: Active
[18]
  EC50: 0.1 µM
[19]
  EC50: 0.33 µM
[20]
  IC50: 1.4 µM
[21]
  EC50: > 100 µM
[22]
  EC50: 0.2 µM
[23]
  IC50: 5.5 µM
[24]
  EC50: 0.13 µM

## Cn1c(=O)c(C(=O)Nc2ccncc2)c(O)c2ccccc21
[1]
  EC50: > 100 µM
[2]
  EC50: > 100 µM
[4]
  IC50: > 100 µM
[5]
  EC50: > 100 µM
[6]
  IC50: > 250 µM
[7]
  IC50: > 62.5 µM
[8]
  EC50: > 100 µM
[9]
  EC50: > 100 µM
[10]
  EC50: 21 µM
[11]
  IC50: 6.8 µM
[12]
  MIC: 8 µM (≈ 2.36 µg/mL)
[13]
  EC50: > 100 µM
[14]
  selectivity ratio: > 55
[15]
  selectivity ratio: > 55
[16]
  EC50: > 100 µM
[17]
  Activity: Active
[18]
  EC50: 0.47 µM
[19]
  EC50: 3.3 µM
[20]
  IC50: 5.7 µM
[21]
  EC50: > 100 µM
[22]
  EC50: 1.8 µM
[23]
  IC50: > 100 µM
[24]
  EC50: 1.3 µM

## CN[C@@H](CC(C)C)C(=O)N[C@H]1C(=O)N[C@@H](CC(N)=O)C(=O)N[C@H]2C(=O)N[C@H]3C(=O)N[C@H](C(=O)N[C@@H](C(=O)O)c4cc(O)cc(O)c4-c4cc3ccc4O)[C@H](O)c3ccc(c(Cl)c3)Oc3cc2cc(c3O[C@H]2O[C@@H](CO)[C@H](O)[C@@H](O)[C@@H]2O[C@@H]2C[C@@](C)(N)[C@@H](O)[C@@H](C)O2)Oc2ccc(cc2Cl)[C@H]1O
[1]
  EC50: 17 µM
[8]
  EC50: 0.3 µM
[9]
  EC50: > 100 µM
[12]
  MIC: 1.6 µM (≈ 2.32 µg/mL)
[13]
  EC50: 74 µM
[16]
  EC50: > 100 µM
[17]
  Activity: Active
[22]
  EC50: 0.2 µM
[24]
  EC50: 0.17 µM
